Consider 38 variants from the RNAGym collection of RNA variant scans (doi:10.1126/science.aae0568).

B1: tRNA (parent)
chain: GUUCCGUUGGCGUAAUGGUAACGCGUCUCCCUCCUAAGGAGAAGACUGCGGGUUCGAGUCCCGUACGGAACG

Fewer inactive variants are shown than the library holds.

This series covers variants of B1. The series is described as follows: yeast fitness relative to wild type (ratio to wild type); higher = fitter; tRNA-Arg(CCU), competitive growth, 37 C, YPD. A digest of the protocol: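 Amplicons of the tRNA-Arg(CCU) gene were sequenced, 100-nucleotide paired-end, from the start population and from each end population of a pooled yeast competition. The competition, in six parallel replicates, lasted 24 hours in YPD at 37°C. Fitness relative to wild type was calculated from changes in genotype frequencies. Genotypes had to have ≥ 100 starting reads, and estimates < 0.5 were set to 0.5.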
In the case of GUUCCGUUGGCGUAAUGGUGACGAGUCUCCCUCCUAAGGAGAAGACUGCGGGUUCGAGUCCCGUACGGAACG [A20G C24A], the yeast fitness worked out at 0.56.
For GUUCCGUUGGCGUAAUGGUGACGGGUCUCCCUCCUAAGGAGAAGACUGCGGGUUCGAGUCCCGUACGGAACG [A20G C24G] the value was 0.575.
For GUUCCGUUGGCGUAAUGGUGACGUGUCUCCCUUCUAAGGAGACGACUGCGGGUUCGAGUCCCGUACGGAACG [A20G C24U C33U A43C] the value was at most 0.5; for GUUCCGUUGGCGUAAUGGUGAGGCGUCUCCCUCCUAAGGAGAAGACCGCGGGGUCGAGUCCCGUACGGAACG [A20G C22G U47C U53G], at most 0.5; for GUUCCGUUGGCGUAAUGGUGACGCGUCUCCCUCCUAAGGAGAAGACUGCGGGUUCGAGUCCCGUUCGGAACG [A20G A65U], 0.901.
For GUUCCGUUGGCGUAAUGGUGACGCGUCUCCCUCCUAAGGAGAAGACUGCGGGUUCGAGUCCCGUCCGGAACG [A20G A65C] the value was 1.06; for GUUCCGUUGGCGUAAUGGUGACGCGUAUCCCUCCUAAGGAGAAGACUACGGGUUCGAGUCCCGUACGGAACG [A20G C27A G48A], 0.762; for GUUCCGUUGGCGUAAUGGUGACGCGUCUCCCUCCUAAGGAGAAGACUGCGGGUUCGAGUCCCGUACGGCACG [A20G A69C], 0.916.
For the variant GUUCCGUUGGCGUAAUGGUGACGCGUCUCCCUCCUAAGGAGAAGACUGCGGGUUCGAGUCCCGUACGGGACG [A20G A69G], the yeast fitness stood at 1.04.
Turning to GUUCCGUUGGCGUAAUGGUGACGCGUCUCCCUCCUAAGGAGAAGACUGCGGGUUCGAGUCCCGUACGGUACG [A20G A69U], the yeast fitness came out at 1.07.
As to GUUCCGUUGGCGUAAUGGUGACGCGUCUCCCUCCUAAGGAGGAGACUGCGGGUUCGAGCCCCGUACGGAACG [A20G A42G U59C], the yeast fitness amounted to 0.634.
GUUCCGUUGGCGUAAUGGUGACGAGUAUCCCUCCUAAGGAGGAGACUGCGGGUUCGAGUCCCGUACGGCACG [A20G C24A C27A A42G A69C]: the yeast fitness is 0.56.
Turning to GUUCCGUUGGCGUAAUGGUGACGCGUCUCCCUCCUAAGGAGCAGACUGCGGGUUCGAGUCCCGGACGGAACG [A20G A42C U64G], the yeast fitness was at most 0.5.
For GUUCCGUUGGCGUAAUGGUGACGCGUCUCCCUCCUAAGGAGAUGACUGCGGGUUCGAGUCGCGUACGGAACG [A20G A43U C61G] the value was at most 0.5.
For GUUCCGUUGGCGUAAUGGUGACGCGUCUCCCUCCUAAGGGGAAGACUGUGGGUUCGAAUCCCGUACGGAACG [A20G A40G C49U G58A] the value was at most 0.5; for GUUCCGUUGGCGUAAUGGUGAACCGUCUCCCUCCUAAGGAGAAGACUGCGGGUUCGAGUCCCGUACGGAACG [A20G C22A G23C], at most 0.5.
Turning to GUUCCGUUGGCGUAAUGGUGACGCGUCUCCCUCCUAAGGUGAAGACUGCGCGUUCGAGUCCCGUACGGAACG [A20G A40U G51C], the yeast fitness is at most 0.5.
The same measure for GUUCCGUUGGCGUAAUGGUGACGUGUCUCCCUCCUAAGGAGAAGACUGCGGGUUCGAGUCCCGUCCGGAACG [A20G C24U A65C]: 0.653.
For GUUCCGUUGGCGUAAUGGUGACGCGUCUCCCUCCUAAGGAGAUGAUUGCGGGUUCGUGUCCCGUACGGAACG [A20G A43U C46U A57U] the value was at most 0.5; for GUUCCGUUGGCGUAAUGGUGACGUGUCUCCCACCUAAGGAGAAGACUGUGGGUUAGAGUCCCGUACGGAACG [A20G C24U U32A C49U C55A], at most 0.5.
GUUCCGUUGGCGUAAUGGUGAGGCGUCUCCCUCCUAAGGAGAAGCGUGCGGGUUCGUGUCCCGUACGGAACG [A20G C22G A45C C46G A57U]: the yeast fitness is 0.553.
GUUCCGUUGGCGUAAUGGUGAGGCGUGUCUGUCCUAAGGAGAAGACUGCGCGUUCGAGUCCCGUGCGGAACG [A20G C22G C27G C30U C31G G51C A65G]: the yeast fitness was found to be 0.563.
For GUUCCGUUGGCGUAAUGGUGAGGCGUCUCCCUCCUAAGGAGAAGACUGCGGGUUCAAGUCCCGUACAGAACG [A20G C22G G56A G67A] the value was at most 0.5; for GUUCCGUUGGCGUAAUGGUGACGCGUCUCCCUCCUAAGGGGAAGACUGCGGGUUCGAGUCCCGUAUGGAACG [A20G A40G C66U], 0.647.
For GUUCCGUUGGCGUAAUGGUGAGGCGUCUCCCUCCUAAGGAGAAGACCGCGGGUUCGAGUCCCGUACGGAACG [A20G C22G U47C] the value was 0.647; for GUUCCGUUGGCGUAAUGGUGACGCGUCUCCCUCCUAAGGAGAAGACUGCGGGUUCGAGUCCCGUUCGGCACG [A20G A65U A69C], at most 0.5; for GUUCCGUUGGCGUAAUGGUGACGCGUCUCCCUCCUAAGGAGAAGACUGCGGGUUCGAGUCCCGUUCGGUACG [A20G A65U A69U], 0.857.
As to GUUCCGUUGGCGUAAUGGUGACGCGUCUCCCUCCUAAGGAGAGGACGGCGGGUUCGAGUCCCGGACGGAACG [A20G A43G U47G U64G], the yeast fitness was at most 0.5.
The same measure for GUUCCGUUGGCGUAAUGGUGAGGCGUCUCCCUCCUAAGGAGAAGACUGGGGGUUCGAGUCCCGUACGGAACG [A20G C22G C49G]: 0.568.
For GUUCCGUUGGCGUAAUGGUGACGUGACUCCCUCCUAAGGAGAAGACUGCGGGUUCGAGUCGCGUCCGGAACG [A20G C24U U26A C61G A65C], the yeast fitness was determined as 0.567.
In the case of GUUCCGUUGGCGUAAUGGUGACGGGUCUCCCUCCUAAGGAGAAGACUGCGGGUUCGAGUACCGUACGGAACG [A20G C24G C60A], the yeast fitness is at most 0.5.
On to GUUCCGUUGGCGUAAUGGUGACGCGUAUCCCUCCUAAGGAGAAGAAUGCGGGUUCGAGUCCCGUACGGAACG [A20G C27A C46A], for which the yeast fitness is 0.737.
For GUUCCGUUGGCGUAAUGGUGAUGCGUCUCCCUCCUAAGGAGAAGACUGCGGGUUCGAGUCCCGUACGGAACG [A20G C22U] the value was 0.751; for GUUCCGUUGGCGUAAUGGUGACGCGUCUCCCUCCUAAGGGGGAGACUGCGGGUUUGAGUCCCGUACGGAACG [A20G A40G A42G C55U], at most 0.5.
As for GUUCCGUUGGCGUAAUGGUGACGCGUGUCCCUCCUAAGGAGAAGACUGCGGGUUCGAGUCCCGUACGGAACG [A20G C27G], the yeast fitness was found to be 0.608.
The same measure for GUUCCGUUGGCGUAAUGGUGACGCGUAUCCCUCCUAAGGAGAAGACUGCGGGUUCGAGUCCCGUACGGAACG [A20G C27A]: 0.933; for GUUCCGUUGGCGUAAUGGUGACGUGUCUCCCUUCUAAGGAGAAGACUGCGGGUUCGAGUCCCGUACGGAACG [A20G C24U C33U]: at most 0.5; for GUUCCGUUGGCGUAAUGGUGACGCGUCUCCCUCCUAAGGUGAAGACUGCGGGUUCGAGUCCCGAACGGAACG [A20G A40U U64A]: at most 0.5.
